Screening results from PubChem.
CXCR6 inh: blocks human CXCR6 beta-arrestin recruitment; O00574; CHO-K1 PathHunter CXCR6 beta-arrestin, luminescence; inhibition, % at 20 µM; 0.36% of 360,000 active; AID 602244; in the data active means inhibition above about 34%, passing the limit was not always enough;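 further: antagonist mode with CXCL16 agonist at 10 nM final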
EBI2 antag: antagonists of human EBI2 receptor; P32249; EBI2 beta-arrestin recruitment, luminescence, 7a,25-OHC stimulated; inhibition, % at 5 µM; 0.81% of 360,000 active; AID 651636; in the data active means inhibition above about 38%;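 further: enzyme fragment complementation signal reports receptor beta-arrestin coupling in cells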
APJ antagonist: APJ receptor antagonism | P35414 | CHO-K1 APJ beta-arrestin complementation, luminescence | inhibition, % at 20 µM | 0.32% of 330,000 active;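 active means inhibition above about 40% at 20 µM, limit read from the data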;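 further: cells challenged with 10 nM apelin-13 agonist together with compound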
Target sequence (P35414 whole entry, looked up): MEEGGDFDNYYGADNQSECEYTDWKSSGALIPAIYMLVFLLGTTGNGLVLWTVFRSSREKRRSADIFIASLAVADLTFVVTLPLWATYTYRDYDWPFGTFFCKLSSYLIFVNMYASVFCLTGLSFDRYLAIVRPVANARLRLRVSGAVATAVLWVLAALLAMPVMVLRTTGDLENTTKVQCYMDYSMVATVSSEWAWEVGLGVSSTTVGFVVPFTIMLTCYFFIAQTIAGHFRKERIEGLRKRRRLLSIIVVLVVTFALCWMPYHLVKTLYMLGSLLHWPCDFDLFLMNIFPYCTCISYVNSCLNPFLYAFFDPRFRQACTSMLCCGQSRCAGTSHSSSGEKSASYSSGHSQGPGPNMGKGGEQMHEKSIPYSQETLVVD
CCR6 antagonist: CCR6 (human) receptor antagonism | P51684 | CHO-K1 CCR6 PathHunter beta-arrestin, luminescence, CCL20-stimulated | inhibition, % at 20 µM | 0.49% of 340,000 active | AID 493098;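 active means compounds whose inhibition of the agonist-driven luminescence signal at 20 µM reaches about 50%, limit read from the data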;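 further: cells stimulated with CCL20 at 14 nM final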
APJ agonist: agonists of human APJ apelin receptor | CHO-K1 APJ PathHunter beta-arrestin, luminescence; 0% DMSO wells, 100% apelin | AID 2520 | P35414 | activation, % at 20 µM | 0.11% of 330,000 active;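 active means activation more than six SD over the plate average, tested at 20 µM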
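system = engineered CHO-K1 APJ arrestin reporter cells | input = 1000 cells per well | timing = overnight seeding, 90 min compound at 25 °C, 1 h detection | measured by = enzyme-fragment complementation luminescence | read-out = beta-arrestin recruitment to APJ as agonist activity, luminescent signal | control set = negative DMSO alone, positive Apelin-13 at 10 nM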
CXCR6 confirm: confirmation of human CXCR6 receptor antagonists; inhibition, % at 20 µM; CHO-K1 CXCR6 PathHunter beta-arrestin, luminescence; shares compounds with CXCR6 inh; AID 602409; 65% of 700 active;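 active means mean inhibition over four retests above 40%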;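 further: receptor stimulated with 10 nM CXCL16 agonist; beta-galactosidase fragment complementation upon beta-arrestin recruitment to receptor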
Hits are given with their value; n = inactive; x = no result given. Only some compounds are listed: those with a hit (about 1.5% of all), similar ones and a draw of the others.

SMILES | CXCR6 inh | EBI2 antag | APJ antagonist | CCR6 antagonist | APJ agonist | CXCR6 confirm
COc1ccc(OC)c(/C=C/c2ccc3cccc(O)c3n2)c1 | 48.4 | n | n | x | n | 59.1
O=C(NC(=S)Nc1ccccc1O)c1cncc(Br)c1 | 47 | n | n | 66 | n | 48
COc1nc(OCCNC(C)=O)nc(N(C)C)n1 | 56.2 | n | n | n | n | n
CC(C)[C@H](NC(N)=O)C(=O)Nc1cccc(S(=O)(=O)N2CCOCC2)c1 | n | n | n | n | n | x
O=C(NC1CC(=O)N(c2ccccc2)C1)N1CCN(C(=O)c2ccco2)CC1 (stereo not drawn) | n | n | n | n | n | x
CC(=O)Nc1ccc(Sc2ccc([N+](=O)[O-])o2)cc1 | 51.7 | n | x | 57.0 | x | 59.7
Fc1ccc(CNC(=S)Nc2ccccc2Cl)cc1 | 47 | n | n | n | n | n
Cc1ccc(C(=O)NNC(=S)NC(=O)c2ccccc2)cc1 | 36.1 | n | n | x | n | 44.4
O=C(Cc1ccccc1)Nc1cccc(C(=O)O)c1O | n | n | n | n | n | x
O=C(CSc1nc(O)c(C2CCCCC2)c(=O)[nH]1)Nc1ccccc1Cl | n | n | n | n | n | x
COc1cccc(C(=O)NC(=S)N2CCN(c3ccc(C(F)(F)F)cc3[N+](=O)[O-])CC2)c1 | 48.5 | n | n | x | n | 48.9
C#Cc1ccc([C@@H]2C=C(C(=O)N3CCN(Cc4ccc5c(c4)OCO5)CC3)O[C@H](OCCCCO)C2)cc1 | n | n | n | n | n | x
Cc1cccc2c1N(C)C(=O)C2=O | n | n | n | n | n | x
O=c1nc(Oc2ccccc2)nc2ncccn12 | n | n | x | x | x | x
CCN(CC(=O)NC(C)(C)C)Cc1nc2c(Br)cc(Br)cc2c(=O)[nH]1 | 54 | n | n | x | n | 56
N#Cc1cccc(C(=O)C(=O)N2CCCN(Cc3ccc(F)cc3)CC2)c1 | x | n | x | x | x | x
Cc1cc(C)c(C#N)c(=N)o1 | n | n | n | n | n | x
C=CCN(CC=C)C(=S)NC(=O)c1ccc(OC)cc1 | n | n | n | n | n | x
NS(=O)(=O)c1ccc(CNC(=O)NC23CC4CC(CC(C4)C2)C3)cc1 | 61 | n | n | n | n | n
COc1ccc(OC)c(NC(=O)CSc2nnc(N)s2)c1 | n | n | n | n | n | x
C[n+]1ccc(/C=N/Nc2nc(Cl)c(C#N)c(Cl)c2Cl)cc1 | 42.5 | n | n | 55.8 | n | 52.0
COc1ccc(-n2nc3c(N4CCC(C(=O)NCCc5ccccc5C)CC4)nnc(C)c3c2C)cc1 | n | n | n | n | n | x
CN1CCC(N(C)CC(C)(C)NS(=O)(=O)c2ccccc2)CC1 | n | n | n | n | n | x
COc1ccc(-c2cc(C(=O)N3CCN(C(=O)c4ccccc4F)CC3)[nH]n2)cc1 | n | n | n | n | n | x
NS(=O)(=O)c1ccc(CCNC(=S)NC(=O)c2ccccc2Br)cc1 | n | n | n | n | n | x
SMILES | CXCR6 inh | EBI2 antag | APJ antagonist | CCR6 antagonist | APJ agonist | CXCR6 confirm
COc1ccc(/C=C2/CCC(CN3CCOCC3)C2=O)cc1 (stereo not drawn) | 70 | n | x | 87 | x | 70
COc1cc(/C=C2\SC(=O)N(c3ccc(Cl)cc3)C2=O)cc([N+](=O)[O-])c1O | 46 | n | x | 77 | x | 56
Cc1c(N=C2C=C(Br)C(=O)C(Br)=C2)c(=O)n(-c2ccccc2)n1C | n | n | n | n | n | x
O=C(NC(c1ccc(Cl)cc1)c1ccsc1)C1CCN(CCOc2ccc(Cl)cc2)CC1 (stereo not drawn) | n | n | x | x | x | x
CCc1nc2c(OCCC3CCCCC3)cccn2c1N(C)C(=O)c1ccc(OC)cc1 | 45 | n | x | x | x | n
O=C(CSc1cccc(C(F)(F)F)c1)N1CCN(S(=O)(=O)c2ccccc2)CC1 | n | n | n | n | n | x
O=C(NNc1ccc(C(F)(F)F)cc1[N+](=O)[O-])c1ccc(NS(=O)(=O)c2ccc(F)cc2)cc1 | 47.6 | n | x | 57.5 | x | n
CCOc1ccc(NS(=O)(=O)c2ccc(C(=O)N(C)CC(=O)Nc3cccc(OC)c3)cc2)cc1 | n | n | x | n | x | x
Cc1ccccc1CS(=O)(=O)c1nnc([C@H](Cc2ccccc2)NC(=O)OC(C)(C)C)o1 | 64.5 | n | n | 88.6 | n | 58.2
COc1ccc(-c2nn(C)c(=O)c3ccccc23)cc1NC(=O)Cn1nc(C)c2ccccc2c1=O | 37 | n | n | 66 | n | 47
O=C(NCc1ccccc1F)C1CCCN(C(=O)Nc2ccc(F)cc2)C1 (stereo not drawn) | n | n | n | n | n | x
CCOC(=O)C1=C(C)N=c2s/c(=C/c3ccco3)c(=O)n2C1c1cccc(OC)c1 (stereo not drawn) | x | x | n | n | n | x
O=C(CSc1ccccn1)Nc1ccc(NC(=O)CSc2ccccn2)cc1 | 87 | n | n | n | n | n
COc1ccc(Nc2ncccc2C(=O)O)cc1 | 69.5 | n | n | n | n | n
Cc1ccc(NCC(=O)c2ccc(C)cc2)cc1 | 44 | n | n | 83 | n | 58
CN(C)c1ccc(N=Nc2ccc(C(=O)O)cc2)cc1 | n | n | n | n | n | x
O=C1C=CC2C3C(=O)N(c4ccccc4)C(=O)C3C1N2Cc1ccccc1 (stereo not drawn) | 51 | n | x | 59 | x | 45
COc1ccc(-n2nnnc2S(=O)(=O)CC(=O)N2CCCCC2)cc1 | 48 | 43 | n | n | n | 49
CCC(C)NC(=O)/C=C1\Sc2ccccc2NC1=O (stereo not drawn) | n | n | n | n | n | x
COc1ccccc1CCNC(=O)Cn1ccc2cc(S(=O)(=O)N3CCC(C)CC3)ccc21 | n | n | n | n | n | x
COc1ccc(S(=O)(=O)Nc2cc3c4c(c2)CCN4C(=O)CC3)cc1OC | n | n | n | n | n | x
COc1cccc2cc(C(=O)Nc3ccc(F)cc3)c(=Nc3ccc(C(=O)O)cc3)oc12 | 49 | n | n | 80 | n | n
S=c1nc(-c2ccccc2)[nH]c2ccc(Br)cc12 | 42 | n | n | n | n | n
Cc1ccc(C(=O)N2CCN(S(=O)(=O)c3ccc(C)cc3)CC2)cc1 | n | n | n | n | n | x
CCCCNC(=O)c1ccc2nc(CC)c(N(C)Cc3ccc(OC)cc3)n2c1 | n | n | x | x | x | x
CC(=O)c1ccc(OCC(=O)OCC(=O)c2ccc(S(=O)(=O)N3CCCCC3)cc2)cc1 | 40.2 | n | x | x | x | n
O=[N+]([O-])c1cc(Br)cc(/C=N/n2cnnc2)c1O | n | n | n | n | n | x
CCCCC1Cc2[nH][nH]c(=O)c2C(c2ccc(F)cc2)O1 (stereo not drawn) | n | n | x | x | x | x
CCOC(=O)c1sc2nc(SCC#N)n(CC3CCCO3)c(=O)c2c1C (stereo not drawn) | 60.9 | n | n | n | n | n
